Compound activity from PubChem.
MEKK2 WT-MEK5 = raises or lowers MEK5 binding to wildtype human MEKK2 PB1 domain; Q9Y2U5; bead flow cytometry, Alexa488-MEK5 binding to MEKK2 WT; actives lie on both sides; binding response (% of control), % at 10 µM; 290,000 tested, 1.1% active; in the data active means binding response below about 67% or above about 130%
MEKK2 mut-MEK5 = signal of MEK5 binding to mutant human MEKK2 PB1 domain. bead flow cytometry, Alexa488-MEK5 binding to MEKK2 mutant. 290,000 tested, 0.35% active. percent response, % at 10 µM. AID 1530; in the data active means percent response above about 24%, passing the limit was not always enough
Arr AP2 block = human beta-arrestin and AP2 interaction inhibition | FITC-arrestin peptide / GST-AP2 beads, flow cytometry; AP2 beta2 appendage carries R879A mutation | inhibition, % at 10 µM | 340,000 tested, 0.31% active;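 active means inhibition above a set limit, near 3 SD of compounds lacking own fluorescence, cut at about 54% in these data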;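 further: plate controls were DMSO wells for no effect and 5 µM unlabelled arrestin peptide for full effect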
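test system = AP2 appendage R879A on GSH beads | buffer or medium = PBS plus Tween 20 (0.05%) and BSA (0.1%) | incubation = 12 min plus 1 h, RT | detection = bead flow cytometry, FITC channel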
MEKK3 PB1 HTS = MEKK3-MEK5 PB1 interaction, increase or decrease. bead-based flow cytometry, Alexa488-MEK5 binding to MEKK3; actives lie on both sides; 0 = blocked by unlabeled MEK5, 100 = vehicle. 290,000 tested, 1.4% active. Q99759. AID 1529. binding response (% of control), % at 10 µM;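 active means binding response more than 3 SD above or below the average of its plate-row segment, actives on both sides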;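 further: Alexa488 bead fluorescence after subtracting the streptavidin-only scavenger bead signal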
Target sequence (Q99759 whole entry, looked up): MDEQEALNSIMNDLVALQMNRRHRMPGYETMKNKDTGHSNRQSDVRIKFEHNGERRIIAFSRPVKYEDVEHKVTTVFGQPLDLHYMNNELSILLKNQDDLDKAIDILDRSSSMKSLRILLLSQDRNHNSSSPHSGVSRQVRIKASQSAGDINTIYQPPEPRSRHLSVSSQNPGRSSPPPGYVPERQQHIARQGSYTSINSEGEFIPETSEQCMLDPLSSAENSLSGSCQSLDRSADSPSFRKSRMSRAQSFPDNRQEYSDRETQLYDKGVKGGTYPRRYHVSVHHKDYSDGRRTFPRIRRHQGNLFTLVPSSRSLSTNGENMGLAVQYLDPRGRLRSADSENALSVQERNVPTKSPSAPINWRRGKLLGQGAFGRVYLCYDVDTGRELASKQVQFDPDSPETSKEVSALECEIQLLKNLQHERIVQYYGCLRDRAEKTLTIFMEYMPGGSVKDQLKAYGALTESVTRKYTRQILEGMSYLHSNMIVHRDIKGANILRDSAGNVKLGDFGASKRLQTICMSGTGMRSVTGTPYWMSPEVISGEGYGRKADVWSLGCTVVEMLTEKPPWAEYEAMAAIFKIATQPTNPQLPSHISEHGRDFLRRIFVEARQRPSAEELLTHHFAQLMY
MEKK2wt confirm = raises or lowers MEK5 binding to wildtype human MEKK2, retest; AID 1892; bead flow cytometry, Alexa488-MEK5 binding to MEKK2 WT; actives lie on both sides; binding response (% of control), % at 10 µM; 5,900 tested, 2.4% active; shares compounds with MEKK3 PB1 HTS; in the data active means binding response below about 16% or above about 210%; inactive means in between
MEKK2mut-MEK5 = signal of MEK5 binding to mutant human MEKK2, retest; percent response, % at 10 µM; AID 1893; 5,900 tested, 2% active; shares compounds with MEKK3 PB1 HTS; bead flow cytometry, Alexa488-MEK5 binding to MEKK2 mutant; in the data active means percent response mostly above about 71%, no sharp cut-off; inactive means mostly below about 38%;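 further: higher means compound restores mutant binding toward wildtype level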
MEKK3-MEK5 inh = MEKK3-MEK5 PB1 inhibition, single concentration confirmation; binding response (% of control), % at 10 µM; 5,900 tested, 1.8% active; bead flow cytometry, Alexa488-MEK5 binding to MEKK3; hits give low values; shares compounds with MEKK3 PB1 HTS; AID 1894;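 active means binding response below 72% of control, or above a set upper limit, though filed actives all read lower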;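 further: 100% = DMSO only wells and 0% = binding blocked by excess unlabeled MEK5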
* = called active by the depositor; . = no result shown; [ ] = another dose, or the depositor's remark. Shown are actives, neighbours in structure and some others; about 2.3% of the full set was active somewhere.

SMILES	MEKK2 WT-MEK5	MEKK2 mut-MEK5	Arr AP2 block	MEKK3 PB1 HTS	MEKK2wt confirm	MEKK2mut-MEK5	MEKK3-MEK5 inh
CCC1c2ccccc2C(=O)C1C(N)=O (configuration not stated)	.	.	3.5	.	.	.	.
O=C(c1ccc(Cl)cc1)[C@@H]1[C@@H]2C(=O)N(c3cccc4ccccc34)C(=O)[C@@H]2C2c3ccccc3C=NN21 (some centres not stated)	109.0	1.0	0.7	153.0*	101.0	-8.0	100.0
O=C(COC(=O)COc1ccc(Br)cc1)NNC(=O)c1ccccc1	.	.	0.6	.	.	.	.
COc1cc(C(C(=O)NC2CCCCC2)N(CCN2CCOCC2)C(=O)C2COc3ccccc3O2)cc(OC)c1OC (configuration not stated)	85.0	-12.0	-12.2	97.0	.	.	.
Cc1cccc(NC(=O)c2cc(Cl)ccc2[N+](=O)[O-])c1	111.0	1.0	-14.4	147.0*	116.0	3.0	103.0
CCCCCCOc1ccc(/C(C)=N/NC2=NCCN2)cc1	204.0*	36.0*	-9.6	112.0	205.0	64.0	111.0
COc1ccc(CNC(=O)CSCc2ccccc2Cl)cc1	105.0	1.0	27.8	128.0*	103.0	0.0	103.0
Cc1ccc(NC(=O)c2ccc(NCCCN3CCC(C)CC3)c([N+](=O)[O-])c2)cc1F	158.0*	23.0	35.6	105.0	153.0	34.0	107.0
C=C(C1=CCN(S(=O)(=O)C(C)(C)C)[C@@H]1CCO)c1ccccc1	.	.	-4.6	.	.	.	.
CN(C)CCNC(=O)c1c(NC(=O)c2ccccc2)sc2c1CCCC2	148.0*	14.0	-3.3	109.0	134.0	18.0	106.0
COc1ccc2[nH]c(=O)c(CN(C(=O)c3cccnc3)c3cc(C)ccc3C)cc2c1	98.0	1.0	9.0	96.0	.	.	.
Cc1ccc(S(=O)(=O)N(C)C)cc1NC(=O)c1cc(S(=O)(=O)N2CCCCC2)ccc1N1CCOCC1	.	.	7.9	.	.	.	.
SC(COCc1ccccc1)CN1CCN(Cc2ccc3c(c2)OCO3)CC1 (configuration not stated)	142.0*	42.0	-2.7	108.0	168.0	31.0	107.0
CC(C)CC(=O)NS(=O)(=O)c1ccc(NS(C)(=O)=O)cc1	94.0	-3.0	2.1	90.0	.	.	.
CCNC(=O)NC(=O)COC(=O)C1CSC2(C)CCC(=O)N12 (configuration not stated)	104.0	10.0	2.1	103.0	.	.	.
CN(C)CCn1cnc2c(c1=N)C(c1ccccc1)c1ccc3ccccc3c1O2 (configuration not stated)	142.0*	17.0	-13.3	106.0	149.0	23.0	99.0
Cc1cc(NC(=O)c2cccs2)ncc1NC(=O)C(C)(C)C	108.0	5.0	-0.8	105.0	.	.	.
Cc1ccc(C(C)C)c(OCCNCCc2ccccc2)c1	160.0*	9.0	-4.5	112.0	98.0	-4.0	99.0
CC(C)C[C@H](N)c1cn([C@@H](Cc2cc3ccccc3[nH]2)C(=O)N2CCNCC2)nn1	147.0*	32.0	3.6	106.0	136.0	53.0	106.0
Cn1nnnc1SCC(=O)Nc1ccc2c(c1)OCO2	104.0	1.0	-31.6	109.0	.	.	.
Cc1cc(-c2ccccc2)nc(Nc2nc3c(C)cccc3c(=O)[nH]2)n1	.	.	-0.4	.	.	.	.
Cn1c(SCc2ccccc2C#N)nc2ccccc2c1=O	94.0	-7.0	-1.4	100.0	.	.	.
CC1CCCCN1CCNC(=O)c1cc2c(-c3ccccc3F)nn(C)c2s1 (configuration not stated)	128.0	24.0*	-8.4	112.0	118.0	33.0	105.0
COCCn1c(SCc2ccc(OC)c(F)c2)nc2ccccc2c1=O	134.0	7.0	1.4	156.0*	101.0	2.0	103.0
FC(F)(F)c1nnc2ccc(N3CCCC3)nn12	108.0	5.0	3.8	103.0	.	.	.
SMILES	MEKK2 WT-MEK5	MEKK2 mut-MEK5	Arr AP2 block	MEKK3 PB1 HTS	MEKK2wt confirm	MEKK2mut-MEK5	MEKK3-MEK5 inh
Cc1cc(Cl)ccc1NNC(=O)c1cccs1	78.0	-29.0	-11.1	77.0	.	.	.
CN1CCN(NC(=O)c2ccc(Br)s2)CC1	84.0	-19.0	0.8	91.0	.	.	.
CC1CN=C(NC(=O)c2cccc([N+](=O)[O-])c2)S1 (configuration not stated)	110.0	7.0	1.6	100.0	.	.	.
COc1ccc(S(=O)(=O)N2CCC(C(=O)Oc3ccc(C)cc3)CC2)cc1OC	.	.	-7.7	.	.	.	.
COC(=O)c1ccc(CSc2nnc(Nc3cccc(OC)c3)s2)o1	107.0	4.0	4.0	97.0	.	.	.
Cc1cc(N/N=C2/CCCc3ccccc32)nc2ccccc12	160.0*	28.0	19.9	108.0	154.0	28.0	109.0
N/C(=N\OC(=O)C(c1ccccc1)c1ccccc1)c1ccccn1	2.0*[inhibitor]	1.0	4.7	2.0*[inhibitor]	97.0	-7.0	99.0
Cc1ncc(CO)c(/C=N/NC(=O)c2ccccc2Br)c1O	5.0*[inhibitor]	2.0	-5.2	99.0	101.0	2.0	105.0
Cc1cc(O)c2c(c1)CC1C3CCC4CC(=O)CCC4(C)C3CC(=O)C21C (configuration not stated)	.	.	19.4	.	.	.	.
C[C@H]1C=C(C(=O)O)O[C@@H](OCc2ccc(CO)cc2)C1	86.0	-6.0	7.8	78.0	.	.	.
CC(NC(=O)COC(=O)CN1C(=O)c2ccccc2C1=O)c1ccccc1 (configuration not stated)	.	.	-13.5	.	.	.	.
O=C(NNC(=S)NCc1ccco1)c1cccs1	95.0	6.0	-14.8	99.0	.	.	.
O=c1c(Cl)c(NCc2ccccc2)cnn1C12CC3CC(CC(C3)C1)C2	104.0	0.0	13.0	104.0	.	.	.
Cc1ccc(C)c(NC(=S)N(C)CCO)c1	91.0	-14.0	3.1	95.0	.	.	.
Cc1c(CN(C)C)c2c(n1Cc1ccccc1)C(=O)c1ccc(Br)cc1-2	139.0*	17.0	6.6	89.0	133.0	21.0	108.0
NS(=O)(=O)c1ccc(CCNCc2cc(Br)ccc2OCc2ccccc2F)cc1	133.0	21.0	-7.3	95.0	.	.	.
CCC1=C(OC(=O)N(CC)CC)N2C(=O)OC(=NCCc3c[nH]c4ccccc34)[C@]2(Cc2ccccc2)[C@H]2C1=CC[C@H]1C(=O)N(CC(=O)OC)C(=O)[C@H]12	2.0*[inhibitor]	0.0	-1.0	2.0*[inhibitor]	98.0	-4.0	99.0
